Measured values reported in ChEMBL document CHEMBL2034830, “Pyrazole[3,4-e][1,4]thiazepin-7-one derivatives as a novel class of Farnesoid X Receptor (FXR) agonists” (Bioorg Med Chem, 2012).
The source made the active and inactive calls. The rule behind the calls is not given here.

Assays:
Bile acid receptor = target: T1, Bile acid receptor (Homo sapiens, UniProt Q96RI1); assay: Agonist activity at human GST-tagged FXR ligand binding domain assessed as recruitment of Src-1 peptide […] by AlphaScreen assay
T1 sequence (Q96RI1 whole entry): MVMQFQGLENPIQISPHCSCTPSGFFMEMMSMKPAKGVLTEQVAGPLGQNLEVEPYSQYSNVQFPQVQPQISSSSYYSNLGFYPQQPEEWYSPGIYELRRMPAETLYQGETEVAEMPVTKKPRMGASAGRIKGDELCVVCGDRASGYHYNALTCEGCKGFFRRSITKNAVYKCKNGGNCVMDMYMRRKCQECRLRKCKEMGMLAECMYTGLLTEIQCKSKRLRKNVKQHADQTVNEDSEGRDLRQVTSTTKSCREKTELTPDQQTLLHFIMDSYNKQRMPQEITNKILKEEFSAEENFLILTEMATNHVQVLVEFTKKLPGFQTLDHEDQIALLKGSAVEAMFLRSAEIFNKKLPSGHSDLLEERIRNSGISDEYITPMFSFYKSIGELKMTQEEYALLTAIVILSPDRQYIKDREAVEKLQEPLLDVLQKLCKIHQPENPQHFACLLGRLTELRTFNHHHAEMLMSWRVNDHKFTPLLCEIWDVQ

[1] = target: T2, Bile acid receptor (Homo sapiens) (UniProt Q96RI1); assay: Agonist activity at human GST-tagged FXR ligand binding domain assessed as recruitment of Src-1 peptide […] by AlphaScreen assay relative to 10 uM of CDCA
T2 sequence (whole entry): T1 sequence (Q96RI1 whole entry)

[2] = target: T2, Bile acid receptor (Homo sapiens); assay: Induction of FXR-mediated down-regulation of Cyp7alpha1 gene in human HepG2 cells after 18 hrs by qRT-PCR analysis; format: cell-based
Summary of the method: (§1)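 HepG2 cells were stimulated for 18 h with increasing compound concentrations. Total RNA was random reverse-transcribed, and 10 ng template was run in SYBR Green real-time PCR with 0.3 μM of each primer. Cycling was 95 °C 3 min, then 45 cycles of 95 °C 10 s and 60 °C 30 s, in triplicate. Expression is given as ΔCT against an endogenous control, and relative expression as ΔΔCT.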

[3] = target: T2, Bile acid receptor (Homo sapiens); assay: Induction of FXR-mediated upregulation of Ostbeta gene in human HepG2 cells after 18 hrs by qRT-PCR analysis relative to obeticholic acid; format: cell-based; summary of the method: as §1
[4] = target: T2, Bile acid receptor (Homo sapiens); assay: Induction of FXR-mediated upregulation of Bsep gene in human HepG2 cells after 18 hrs by qRT-PCR analysis; format: cell-based; summary of the method: as §1

COc1ccc(C2SC(C)C(=O)Nc3c2c(C)nn3-c2ccccc2C)c(OC)c1 (configuration not stated)
EC50 (Bile acid receptor; read-out: EC50): 10500 nM
Efficacy [1]: 63%

Cc1nn(-c2ccccc2F)c2c1C(c1ccc(Oc3ccccc3)cc1)SC(C)C(=O)N2 (mixture of isomers)
EC50 (Bile acid receptor; read-out: EC50): 3900 nM
Efficacy [1]: 72%

Cc1nn(-c2ccccc2Cl)c2c1C(c1ccc(Oc3ccccc3)cc1)SC(C)C(=O)N2 (mixture of isomers)
EC50 (Bile acid receptor; read-out: EC50): 2700 nM
Efficacy [1]: 57%

Cc1nn(-c2ccccc2Br)c2c1C(c1ccc(Oc3ccccc3)cc1)SC(C)C(=O)N2 (mixture of isomers)
EC50 (Bile acid receptor; read-out: EC50): 1800 nM
Efficacy [1]: 84%

Cc1ccccc1-n1nc(C)c2c1NC(=O)[C@H](C)S[C@@H]2c1ccc(-c2ccccc2)cc1 (racemic)
EC50 (Bile acid receptor; read-out: EC50): 990 nM
Efficacy [1]: 24%

COc1ccccc1-c1ccc([C@H]2S[C@@H](C)C(=O)Nc3c2c(C)nn3-c2ccccc2C)cc1 (racemic)
EC50 (Bile acid receptor; read-out: EC50): 1100 nM
Efficacy [1]: 50%

COc1cccc(-c2ccc([C@H]3S[C@@H](C)C(=O)Nc4c3c(C)nn4-c3ccccc3C)cc2)c1 (racemic)
EC50 (Bile acid receptor; read-out: EC50): 1800 nM
Efficacy [1]: 41%

COc1ccc(-c2ccc([C@H]3S[C@@H](C)C(=O)Nc4c3c(C)nn4-c3ccccc3C)cc2)cc1 (racemic)
EC50 (Bile acid receptor; read-out: EC50): 1200 nM
Efficacy [1]: 38%

CCOc1cccc(-c2ccc([C@H]3S[C@@H](C)C(=O)Nc4c3c(C)nn4-c3ccccc3C)cc2)c1 (racemic)
EC50 (Bile acid receptor; read-out: EC50): 3500 nM
Efficacy [1]: 13%

COC(=O)c1cccc(-c2ccc([C@H]3S[C@@H](C)C(=O)Nc4c3c(C)nn4-c3ccccc3C)cc2)c1 (racemic)
EC50 (Bile acid receptor): Not Active

COC(=O)c1ccc(-c2ccc([C@H]3S[C@@H](C)C(=O)Nc4c3c(C)nn4-c3ccccc3C)cc2)cc1 (racemic)
EC50 (Bile acid receptor): Not Active

Cc1ccccc1-n1nc(C)c2c1NC(=O)[C@H](C)S[C@@H]2c1ccc(-c2ccco2)cc1 (racemic)
EC50 (Bile acid receptor; read-out: EC50): 3600 nM
Efficacy [1]: 32%

Cc1ccccc1-n1nc(C)c2c1NC(=O)[C@H](C)S[C@@H]2c1ccc(-c2ccoc2)cc1 (racemic)
EC50 (Bile acid receptor; read-out: EC50): 3500 nM
Efficacy [1]: 40%

Cc1ccccc1-n1nc(C)c2c1NC(=O)[C@H](C)S[C@@H]2c1ccc(-c2cccc(C(=O)O)c2)cc1 (racemic)
EC50 (Bile acid receptor): Not Active

Cc1ccccc1-n1nc(C)c2c1NC(=O)[C@H](C)S[C@@H]2c1ccc(-c2ccc(C(=O)O)cc2)cc1 (racemic)
EC50 (Bile acid receptor): Not Active

Cc1ccccc1-n1nc(C)c2c1NC(=O)[C@H](C)S[C@@H]2c1ccc(/C=C/c2ccccc2)cc1 (racemic)
EC50 (Bile acid receptor): Not Active

Cc1ccccc1-n1nc(C)c2c1NC(=O)[C@H](C)S[C@@H]2c1ccc(-c2cccs2)cc1 (racemic)
EC50 (Bile acid receptor; read-out: EC50): 2600 nM
Efficacy [1]: 85%

Cc1ccccc1-n1nc(C)c2c1NC(=O)[C@H](C)S[C@@H]2c1ccc(-c2ccsc2)cc1 (racemic)
EC50 (Bile acid receptor; read-out: EC50): 1400 nM
Efficacy [1]: 68%

Cc1ccccc1-n1nc(C)c2c1NC(=O)[C@H](C)S[C@@H]2c1ccc(-c2cc3ccccc3o2)cc1 (racemic)
EC50 (Bile acid receptor; read-out: EC50): 1500 nM
Efficacy [1]: 17%

Cc1ccccc1-n1nc(C)c2c1NC(=O)[C@H](C)S[C@@H]2c1ccc(Oc2ccccc2)cc1 (racemic)
EC50 (Bile acid receptor; read-out: EC50): 1300 nM
Efficacy [1]: 118%

COc1ccccc1Oc1ccc([C@H]2S[C@@H](C)C(=O)Nc3c2c(C)nn3-c2ccccc2C)cc1 (racemic)
Activity [2]: Dose-dependent effect
EC50 (Bile acid receptor; read-out: EC50): 1700 nM
Activity [3]: Active
Activity [4]: inactive
Efficacy [1]: 240%

COc1cccc(Oc2ccc([C@H]3S[C@@H](C)C(=O)Nc4c3c(C)nn4-c3ccccc3C)cc2)c1 (racemic)
EC50 (Bile acid receptor; read-out: EC50): 1700 nM
Efficacy [1]: 120%

COc1ccc(Oc2ccc([C@H]3S[C@@H](C)C(=O)Nc4c3c(C)nn4-c3ccccc3C)cc2)cc1 (racemic)
EC50 (Bile acid receptor; read-out: EC50): 2200 nM
Efficacy [1]: 70%

Cc1ccccc1-n1nc(C)c2c1NC(=O)[C@H](C)S[C@@H]2c1ccc(Oc2ccccc2C(=O)O)cc1 (racemic)
EC50 (Bile acid receptor): Not Active

Cc1ccccc1-n1nc(C)c2c1NC(=O)[C@H](C)S[C@@H]2c1ccc(Oc2cccc(C(=O)O)c2)cc1 (racemic)
EC50 (Bile acid receptor): Not Active

Cc1ccccc1-n1nc(C)c2c1NC(=O)[C@H](C)S[C@@H]2c1ccc(Oc2ccc(C(=O)O)cc2)cc1 (racemic)
EC50 (Bile acid receptor): Not Active

Cc1ccccc1-n1nc(C)c2c1NC(=O)[C@H](C)S[C@@H]2c1ccc(OCc2ccccc2)cc1 (racemic)
EC50 (Bile acid receptor): Not Active

COc1cc([C@H]2S[C@@H](C)C(=O)Nc3c2c(C)nn3-c2ccccc2C)ccc1Oc1ccccc1 (racemic)
EC50 (Bile acid receptor; read-out: EC50): 1900 nM
Efficacy [1]: 130%

Cc1cccc(-n2nc(C)c3c2NC(=O)[C@H](C)S[C@@H]3c2ccc(Oc3ccccc3)cc2)c1 (racemic)
EC50 (Bile acid receptor; read-out: EC50): 2400 nM
Efficacy [1]: 22%

Cc1ccc(-n2nc(C)c3c2NC(=O)[C@H](C)S[C@@H]3c2ccc(Oc3ccccc3)cc2)cc1 (racemic)
EC50 (Bile acid receptor; read-out: EC50): 3400 nM
Efficacy [1]: 11%

CCc1ccccc1-n1nc(C)c2c1NC(=O)[C@H](C)S[C@@H]2c1ccc(Oc2ccccc2)cc1 (racemic)
Activity [2]: Dose-dependent effect
EC50 (Bile acid receptor; read-out: EC50): 1100 nM
Activity [3]: Active
Activity [4]: Dose-dependent effect
Efficacy [1]: 190%

CCCc1ccccc1-n1nc(C)c2c1NC(=O)[C@H](C)S[C@@H]2c1ccc(Oc2ccccc2)cc1 (racemic)
Activity [2]: Dose-dependent effect
EC50 (Bile acid receptor; read-out: EC50): 1100 nM
Activity [3]: Active
Activity [4]: inactive
Efficacy [1]: 240%

Cc1nn(-c2ccccc2C(C)C)c2c1[C@@H](c1ccc(Oc3ccccc3)cc1)S[C@@H](C)C(=O)N2 (racemic)
EC50 (Bile acid receptor; read-out: EC50): 1900 nM
Efficacy [1]: 174%

Cc1nn(-c2ccccc2C(F)(F)F)c2c1C(c1ccc(Oc3ccccc3)cc1)SC(C)C(=O)N2 (racemic)
EC50 (Bile acid receptor; read-out: EC50): 2000 nM
Efficacy [1]: 50%

Cc1nn(-c2ccccc2I)c2c1C(c1ccc(Oc3ccccc3)cc1)SC(C)C(=O)N2 (racemic)
EC50 (Bile acid receptor; read-out: EC50): 1300 nM
Efficacy [1]: 130%

COc1ccccc1-n1nc(C)c2c1NC(=O)[C@H](C)S[C@@H]2c1ccc(Oc2ccccc2)cc1 (racemic)
EC50 (Bile acid receptor; read-out: EC50): 3300 nM
Efficacy [1]: 37%
